# Assay results of several laboratories.
# Compare with care: the assays were run in different laboratories.
# Target: Casein kinase II subunit alpha (CSNK2A1, Homo sapiens, UniProt P68400)
effect on,method,concentration,remaining binding,Compound
binding,,1 µM,52%,N[C@@H]1CCN(c2nccc(-c3cnn4ncccc34)n2)C1
binding,competition with immobilised ligand,1 µM,0.9%,O=C(c1ccc(Nc2ncc(Cl)c(-c3ccc(Cl)s3)n2)cc1)N1CCC(N2CCCC2)CC1
cell-free assay,competition with immobilised ligand,1 µM,100%,CC1=C(C#N)[C@@H](c2ccc3[nH]nc(C)c3c2)C(C#N)=C(c2ccc(Cl)cc2)N1
binding,competition with immobilised ligand,1 µM,94%,CNC(=O)[C@@H]1CC[C@@H](n2c(-c3ccc4cnccc4c3)nc3ccc(C(=O)NCc4cccc(C(N)=O)c4)cc32)C1
binding,,1 µM,39%,CN(C)c1nccc(-c2cnn3ncccc23)n1
cell-free assay,competition with immobilised ligand,1 µM,100%,Cc1cc(-n2nc(Cc3cc(F)cc(C(F)(F)F)c3)nc2C)ccc1C(N)=O
binding,competition with immobilised ligand,1 µM,4%,O=C(NCCCN1CCOCC1)c1ccc(Nc2ncc(Cl)c(-c3ccc(Cl)s3)n2)cc1
cell-free assay,competition with immobilised ligand,1 µM,81%,CSc1cccnc1N1CCN(Cc2nc3ccccc3[nH]2)CC1
binding,,1 µM,89%,C[C@@H]1CCN(c2nccc(-c3cnn4ncccc34)n2)C1
cell-free assay,competition with immobilised ligand,1 µM,85%,O=S(=O)(NC1CCC(c2cc(F)ccc2F)(S(=O)(=O)c2ccc(Cl)cc2)CC1)C(F)(F)F (centres unmarked)
binding,competition with immobilised ligand,1 µM,68%,COc1cnc(Nc2cccc(S(N)(=O)=O)c2)nc1N1CCN(c2ccccc2)C(=O)C1
binding,competition with immobilised ligand,1 µM,0.9%,O=C(c1ccc(Nc2ncc(Cl)c(-c3cc4ccccc4s3)n2)cc1)N1CCC(N2CCCC2)CC1
binding,,1 µM,86%,Cc1cnn2ncc(-c3ccnc(N(C)C)n3)c2c1
cell-free assay,competition with immobilised ligand,1 µM,100%,COc1cc(-c2cn(C3CCc4c(F)cccc4N(CC(F)(F)F)C3=O)nn2)ccc1-n1cnc(C)c1 (centres unmarked)
cell-free assay,competition with immobilised ligand,5 µM,92%,COc1ncc2cc3ccccc3nc2c1C#N
binding,competition with immobilised ligand,1 µM,79%,Nc1ncc2c(n1)-c1c([nH]c3ccc(C#CC4CC4)cc13)CCCC2
binding,,1 µM,66%,CN(CCCC(F)(F)F)c1nccc(-c2cnn3ncccc23)n1
binding,competition with immobilised ligand,1 µM,59%,O=C(NCC1CCOCC1)c1n[nH]cc1NC(=O)c1c(F)cccc1F
binding,,1 µM,47%,CN(C)c1nccc(-c2cnc3ncccn23)n1
cell-free assay,competition with immobilised ligand,1 µM,74%,CCC(=O)N[C@H]1CC[C@@H](C(=O)N(C)c2ccc(-c3nc4ccccc4o3)cc2)C1
